Article PMC11319934 (PNAS Nexus, 2024)
Bridge positions count the residues as written; N and C are the ends. Square brackets hold non-standard residues; d marks the D form. Peptide text beside a SMILES is read from it. * marks the point of attachment. X1 = CN(C)c1ccc2c(-c3ccc(C(=O)*)cc3C(=O)[O-])c3ccc(=[N+](C)C)cc-3oc2c1; R5 = C=CCCC[C@@](C)(N)C(=O)O; S5 = C=CCCC[C@](C)(N)C(=O)O

Assays:
[1] = system: A. thaliana seedlings (Col-0); assay: Root growth of A. thaliana seedlings with MeJA; type: in vivo, Arabidopsis thaliana; details: 7-day-old Col-0 seedlings, MeJA 50 µM on 1/2 MS, n = 15
Summary of the method: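 Surface-sterilized Col-0 seeds stratified 2–3 days at 4°C. Grown on half-strength MS plates (2% sucrose, 0.4% gellan gum) with MeJA (50 µM) ± test compound (10 µM), under 16 h light (75 µmol m-2 s-1)/8 h dark at 22°C. Whole-seedling root length measured (n = 15). Repeated three times; one-way ANOVA/Tukey's HSD, P < 0.01.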

[2] = molecular target: T1, His-MYC3-FLAG (His6-SUMO-MYC3(44–238)-FLAG) (Arabidopsis thaliana, UniProt Q9FIP9); assay: Fluorescence anisotropy; type: binding; details: for fold lower Kd with His-MYC3-FLAG than that of 1: ratio of Kd of 1 to Kd of the peptide
T1 sequence (Q9FIP9 44-238): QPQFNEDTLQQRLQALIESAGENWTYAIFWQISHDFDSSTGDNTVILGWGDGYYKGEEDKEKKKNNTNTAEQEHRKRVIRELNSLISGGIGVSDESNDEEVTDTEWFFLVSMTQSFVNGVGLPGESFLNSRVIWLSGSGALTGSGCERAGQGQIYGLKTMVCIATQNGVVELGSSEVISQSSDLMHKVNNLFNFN

[3] = molecular target: T2, His-EIL1-FLAG (Arabidopsis thaliana, UniProt Q9SLH0); assay: Fluorescence anisotropy; type: binding
T2 sequence (Q9SLH0 201-501): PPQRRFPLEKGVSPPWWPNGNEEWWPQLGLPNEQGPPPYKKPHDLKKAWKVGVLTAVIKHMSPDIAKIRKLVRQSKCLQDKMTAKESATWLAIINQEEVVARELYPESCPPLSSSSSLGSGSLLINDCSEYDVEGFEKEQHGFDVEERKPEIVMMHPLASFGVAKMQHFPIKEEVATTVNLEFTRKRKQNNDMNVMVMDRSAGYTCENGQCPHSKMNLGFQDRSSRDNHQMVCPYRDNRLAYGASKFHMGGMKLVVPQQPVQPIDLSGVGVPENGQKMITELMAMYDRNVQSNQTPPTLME
Summary of the method: (§1)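 FA titration at 25°C in 20 mM Tris-HCl pH 8.0, 200 mM NaCl, 10% glycerol, 10% cOmplete EDTA-free, with 2-mercaptoethanol (EIN3/EIL1 family). Protein added dropwise to 100 nM TMR-labelled peptide; His-EIN3-FLAG titrated 0–2 µM. Anisotropy read at ex/em 543/573.5 nm. Each point is the average of three independent measurements. Apparent Kd obtained by nonlinear curve fitting.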

[4] = molecular target: T3, His-EIN3-FLAG (His6-SUMO-EIN3(200–500)-FLAG) (Arabidopsis thaliana, UniProt O24606); assay: Fluorescence anisotropy; type: binding
T3 sequence (O24606 200-500): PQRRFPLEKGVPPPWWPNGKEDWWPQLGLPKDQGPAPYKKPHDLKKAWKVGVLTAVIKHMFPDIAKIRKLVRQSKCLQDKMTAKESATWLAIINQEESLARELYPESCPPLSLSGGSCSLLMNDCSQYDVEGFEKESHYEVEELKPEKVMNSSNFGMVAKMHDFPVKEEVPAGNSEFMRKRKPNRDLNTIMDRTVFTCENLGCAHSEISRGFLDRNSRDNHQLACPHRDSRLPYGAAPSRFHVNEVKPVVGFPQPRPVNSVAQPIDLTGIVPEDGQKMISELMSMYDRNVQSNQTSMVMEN
Summary of the method: as §1

[5] = system: M. polymorpha gemmalings (Tak-1); assay: Growth; type: in vivo, Marchantia polymorpha; details: Tak-1 gemmalings on 1/2 B5 medium, OPDA 50 µM, n = 24
Summary of the method: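 Tak-1 gemmalings grown 2 weeks on half-strength Gamborg's B5 with 1% agar, containing OPDA (50 µM) ± test compound (10 µM). Continuous light 50–60 µmol m-2 s-1, 22°C. Plant area measured in mm2 (n = 24). Experiment repeated three times; one-way ANOVA/Tukey's HSD, P < 0.01.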

SMILES	Kd [2] [nM]	fold lower Kd with His-MYC3-FLAG than that of 1 [2] [fold]	Kd [4] [nM]	also measured
CC/C=C\CC1C(=O)CCC1CC(=O)OC (stereo not shown) [MeJA, methyl jasmonate, reference compound]				root growth of seedlings [1]: severe root growth inhibition
CC[C@H](C)[C@H](NC(=O)[C@H](C)NC(=O)CNC(=O)[C@H](CCC(N)=O)NC(=O)[C@@H](NC(=O)[C@H](CC(=O)O)NC(=O)[C@H](CCCNC(=N)N)NC(=O)[C@H](Cc1ccccc1)NC(=O)[C@H](CO)NC(=O)[C@H](CCCNC(=N)N)NC(=O)[C@H](CCCNC(=N)N)NC(=O)[C@H](CCCNC(=N)N)NC(=O)[C@H](CC(=O)O)NC(=O)[C@H](CC(C)C)NC(=O)[C@H](Cc1ccccc1)NC(=O)[C@H](CCCCN)NC(=O)[C@H](CCC(N)=O)NC(=O)[C@H](Cc1ccccc1)NC(=O)c1ccc(-c2c3ccc(=[N+](C)C)cc-3oc3cc(N(C)C)ccc23)c(C(=O)[O-])c1)[C@@H](C)CC)C(=O)N[C@@H](CO)C(=O)N[C@@H](CCCCN)C(=O)N[C@H](C(=O)N[C@@H](CC(=O)O)C(=O)N1CCC[C@H]1C(=O)N[C@@H](CCC(=O)O)C(=O)N[C@H](C(=O)N[C@H](C(=O)N[C@@H](CCCCN)C(=O)N[C@@H](CO)C(=O)N[C@@H](CC(C)C)C(=O)N[C@@H](CC(C)C)C(=O)N[C@@H](C)C(=O)N[C@@H](CO)C(=O)N[C@H](C(=O)O)[C@@H](C)O)[C@@H](C)CC)[C@@H](C)CC)[C@@H](C)CC [compound 1] (X1-FQKFLDRRRSFRDIQGAISKIDPEIIKSLLAST-OH)	210			Kd [3]: 440 nM
CC[C@H](C)[C@H](NC(=O)[C@H](C)NC(=O)CNC(=O)[C@H](CCC(N)=O)NC(=O)[C@@H](NC(=O)[C@H](CC(=O)O)NC(=O)[C@H](CCCNC(=N)N)NC(=O)[C@H](Cc1ccccc1)NC(=O)[C@H](CO)NC(=O)[C@H](CCCNC(=N)N)NC(=O)[C@H](CCCNC(=N)N)NC(=O)[C@H](CCCNC(=N)N)NC(=O)[C@H](CC(=O)O)NC(=O)[C@H](CC(C)C)NC(=O)[C@H](Cc1ccccc1)NC(=O)[C@H](CCCCN)NC(=O)[C@H](CCC(N)=O)NC(=O)[C@H](Cc1ccccc1)NC(=O)c1ccc(-c2c3ccc(=[N+](C)C)cc-3oc3cc(N(C)C)ccc23)c(C(=O)[O-])c1)[C@@H](C)CC)C(=O)N[C@@H](CO)C(=O)N[C@@H](CCCCN)C(=O)N[C@H](C(=O)N[C@@H](CC(=O)O)C(=O)N1CCC[C@H]1C(=O)N[C@@H](CCC(=O)O)C(=O)N[C@]1(C)CCCC=CCCC[C@@](C)(C(=O)N[C@@H](CC(C)C)C(=O)N[C@@H](CC(C)C)C(=O)N[C@@H](C)C(=O)N[C@@H](CO)C(=O)N[C@H](C(=O)O)[C@@H](C)O)NC(=O)[C@H](CCCCN)NC(=O)[C@H]([C@@H](C)CC)NC1=O)[C@@H](C)CC [compound 3] (X1-FQKFLDRRRSFRDIQGAISKIDPE[R5]IK[S5]LLAST-OH; staple 25-28)	310	0.67	600	
CC/C=C\C[C@@H]1C(=O)C=C[C@@H]1CCCCCCCC(=O)O [OPDA, reference compound]				plant growth (plant area) [5]: inhibited plant growth
CC[C@H](C)[C@H](NC(=O)[C@H](CCCCN)NC(=O)[C@H](CO)NC(=O)[C@@H](NC(=O)[C@]1(C)CCCC=CCCC[C@](C)(NC(=O)[C@H](CCCNC(=N)N)NC(=O)[C@H](Cc2ccccc2)NC(=O)[C@H](CO)NC(=O)[C@H](CCCNC(=N)N)NC(=O)[C@H](CCCNC(=N)N)NC(=O)[C@H](CCCNC(=N)N)NC(=O)[C@H](CC(=O)O)NC(=O)[C@H](CC(C)C)NC(=O)[C@H](Cc2ccccc2)NC(=O)[C@H](CCCCN)NC(=O)[C@H](CCC(N)=O)NC(=O)[C@H](Cc2ccccc2)NC(=O)c2ccc(-c3c4ccc(=[N+](C)C)cc-4oc4cc(N(C)C)ccc34)c(C(=O)[O-])c2)C(=O)N[C@@H]([C@@H](C)CC)C(=O)N[C@@H](CCC(N)=O)C(=O)NCC(=O)N1)[C@@H](C)CC)C(=O)N[C@@H](CC(=O)O)C(=O)N1CCC[C@H]1C(=O)N[C@@H](CCC(=O)O)C(=O)N[C@H](C(=O)N[C@H](C(=O)N[C@@H](CCCCN)C(=O)N[C@@H](CO)C(=O)N[C@@H](CC(C)C)C(=O)N[C@@H](CC(C)C)C(=O)N[C@@H](C)C(=O)N[C@@H](CO)C(=O)N[C@H](C(=O)O)[C@@H](C)O)[C@@H](C)CC)[C@@H](C)CC [compound 2] (X1-FQKFLDRRRSFR[S5]IQG[S5]ISKIDPEIIKSLLAST-OH; staple 13-17)	61	7	290	
